Laboratory results as given in publication PMC2906805 (The open enzyme inhibition journal, 2009).

Target: T1, PMPMEase (EPL, esterase from porcine liver) (Sus scrofa, UniProt Q29550)
T1 sequence (Q29550 19-566): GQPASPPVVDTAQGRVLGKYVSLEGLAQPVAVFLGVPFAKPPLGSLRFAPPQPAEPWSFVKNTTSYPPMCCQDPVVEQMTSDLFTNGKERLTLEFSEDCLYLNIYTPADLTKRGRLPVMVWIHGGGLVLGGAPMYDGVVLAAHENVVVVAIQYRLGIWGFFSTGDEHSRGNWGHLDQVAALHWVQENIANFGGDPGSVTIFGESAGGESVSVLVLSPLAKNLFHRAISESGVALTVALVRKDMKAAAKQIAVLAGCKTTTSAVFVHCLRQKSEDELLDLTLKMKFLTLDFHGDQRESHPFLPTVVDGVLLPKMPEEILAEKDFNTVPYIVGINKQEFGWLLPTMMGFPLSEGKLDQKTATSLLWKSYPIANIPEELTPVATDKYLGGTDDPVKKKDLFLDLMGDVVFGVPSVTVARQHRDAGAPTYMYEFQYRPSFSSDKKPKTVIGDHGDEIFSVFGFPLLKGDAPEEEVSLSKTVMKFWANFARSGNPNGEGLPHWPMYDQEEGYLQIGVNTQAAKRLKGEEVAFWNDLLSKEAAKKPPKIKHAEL
Experiment: HPLC product assay with UV detection, Michaelis-Menten fit
Type: biochemical
In short: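 Commercial porcine liver esterase (0.1 to 5 µg per assay, depending on substrate) was incubated with varying concentrations of S-alkylated cysteinyl ester substrates in 100 mM Tris-HCl, pH 7.4, with 5% DMSO at 37°C. Reactions were stopped, and acid products were quantified by reversed-phase HPLC at 260 nm (p-nitrobenzoyl substrates) or 214 nm (others). Base-hydrolysed substrate standards supplied the calibration. Km came from a Michaelis-Menten fit.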

Km | SMILES
400 ± 115 µM | COC(=O)CNC(=O)c1ccc([N+](=O)[O-])cc1 [L-102, methyl 2-(4-nitrobenzamido)acetate]
960 ± 180 µM | COC(=O)[C@H](CSCCC(C)C)NC(=O)c1ccc([N+](=O)[O-])cc1 [L-81, (R)-methyl 2-(4-nitrobenzamido)-3-(isopentylthio)propanoate]
53 ± 7 µM | COC(=O)[C@H](CSCC[C@H](C)CCC=C(C)C)NC(=O)c1ccc([N+](=O)[O-])cc1 [L-86, (R)-methyl 3-((R)-3,7-dimethyloct-6-enylthio)-2-(4-nitrobenzamido)propanoate]
505 ± 63 µM | CCSC[C@H](NC(=O)c1ccc([N+](=O)[O-])cc1)C(=O)OC [L-74, (R)-methyl 2-(4-nitrobenzamido)-3-(ethylthio)propanoate]
29 ± 2.2 µM | COC(=O)[C@H](CSC/C=C(\C)CC/C=C(\C)CCC=C(C)C)NC(=O)c1ccc([N+](=O)[O-])cc1 [RD-PNB, (R)-methyl 3-((2E,6E)-3,7,11-trimethyldodeca-2,6,10-trienylthio)-2-(4-nitrobenzamido)propanoate]
56 ± 9.6 µM | COC(=O)[C@H](CSCC[C@@H](C)CCC=C(C)C)NC(=O)c1ccc([N+](=O)[O-])cc1 [L-83, (R)-methyl 3-((S)-3,7-dimethyloct-6-enylthio)-2-(4-nitrobenzamido)propanoate]
11 ± 0.9 µM | COC(=O)[C@@H](CSC/C=C(\C)CC/C=C(\C)CCC=C(C)C)NC(=O)c1ccc([N+](=O)[O-])cc1 [L-70, (S)-methyl 3-((2E,6E)-3,7,11-trimethyldodeca-2,6,10-trienylthio)-2-(4-nitrobenzamido)propanoate]
87 ± 12 µM | COC(=O)[C@H](CSC/C=C(\C)CCC=C(C)C)NC(=O)c1ccc([N+](=O)[O-])cc1 [L-72, (R)-methyl 3-((E)-3,7-dimethylocta-2,6-dienylthio)-2-(4-nitrobenzamido)propanoate]
294 ± 25 µM | COC(=O)[C@H](CSCC=C(C)C)NC(=O)c1ccc([N+](=O)[O-])cc1 [L-77, (R)-methyl 3-(3-methylbut-2-enylthio)-2-(4-nitrobenzamido) propanoate]
21 ± 4.2 µM | COC(=O)[C@@H](CSC/C=C(\C)CC/C=C(\C)CCC=C(C)C)NC(C)=O [L-69, (S)-methyl 3-((2E,6E)-3,7,11-trimethyldodeca-2,6,10-trienylthio)-2-acetamidopropanoate]
11 ± 0.9 µM | CCOC(=O)[C@H](CSC/C=C(\C)CC/C=C(\C)CCC=C(C)C)NC(=O)c1ccc([N+](=O)[O-])cc1 [L-76, (R)-ethyl 3-((2E,6E)-3,7,11-trimethyldodeca-2,6,10-trienylthio)-2-(4-nitrobenzamido)propanoate]
40.5 ± 3.7 µM | COC(=O)[C@H](CSCc1ccccc1)NC(=O)c1ccc([N+](=O)[O-])cc1 [L-93, (R)-methyl 2-(4-nitrobenzamido)-3-(benzylthio)propanoate]
8.4 ± 0.89 µM | COC(=O)[C@H](CSC/C=C(\C)CC/C=C(\C)CCC=C(C)C)NC(=O)CNC(=O)c1ccc([N+](=O)[O-])cc1 [RD-18, N-(4-Nitrobenzoylglycyl)-S-(trans, trans-farnesyl)cysteine methyl ester]
5.9 ± 0.7 µM | CC(C)=CCC/C(C)=C/CC/C(C)=C/CSC[C@H](NC(=O)c1ccc([N+](=O)[O-])cc1)C(=O)OC(C)C [L-75, (R)-isopropyl 3-((2E,6E)-3,7,11-trimethyldodeca-2,6,10-trienylthio)-2-(4-nitrobenzamido)propanoate]
15 ± 2.7 µM | COC(=O)[C@H](CSC/C=C(\C)CC/C=C(\C)CC/C=C(\C)CCC=C(C)C)NC(=O)c1ccc([N+](=O)[O-])cc1 [L-80, (R)-methyl 3-((2E,6E,10E)-3,7,11,15-tetramethylhexadeca-2,6,10,14-tetraenylthio)-2-(4-nitrobenzamido) propanoate]
300 ± 38 µM | COC(=O)[C@H](C)NC(=O)c1ccc([N+](=O)[O-])cc1 [L-111, (S)-methyl 2-(4-nitrobenzamido)propanoate]
